Source: publication PMC3128676 (Angewandte Chemie (International ed. in English), 2011)
“Also recorded” adds a separate entry of the source.

Experiments:
[1] = In vivo biodistribution and clearance in SD rats; design: species or system Sprague-Dawley (SD) rats; settings: Rat, 4 h postinjection
How it was run: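 Sprague-Dawley male rats (250 to 300 g) received 40 pmol/g fluorophore in saline i.v. and were imaged with the FLARE system on surgically exposed organs. Excitation was 14 mW/cm2 of 745–779 nm light, with emission through an 800–848 nm bandpass and exposure held constant. CBR = (FL–BG)/BG was scored relative to abdominal wall. N = 5.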

[2] = Optical property measurements in 100% FBS at 37°C; assay type: physicochemical; settings: for Stokes Shift / λem / λexc / ε (extinction coefficient) / Φ (fluorescence quantum yield): 100% FBS; for ε (extinction coefficient): 50 mM HEPES pH 7.4, 37°C; for Φ (fluorescence quantum yield): ICG in DMSO as standard
How it was run: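 Spectra were taken at 37°C in 100% FBS buffered with 50 mM HEPES, pH 7.4, on fiberoptic absorbance (200–1100 nm) and fluorescence (350–1000 nm) spectrometers. Excitation was a 770 nm laser diode set to 8 mW. […] Dyes available only as NHS ester were first hydrolysed to acid in 50 mM borate, pH 9.0, for 3 h.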

[3] = In vivo biodistribution and clearance in CD-1 mice; settings: for Uptake in intestine / Uptake in kidneys / Uptake in liver / CBR Bl (bladder) relative to abdominal wall / CBR He/Lu (heart/lungs) relative to abdominal wall / CBR In (intestine) relative to abdominal wall / CBR Li (liver) relative to abdominal wall / CBR Re (rectum) relative to abdominal wall / CBR Sk/Mu (skin/muscle) relative to abdominal wall / CBR Sp (spleen) relative to abdominal wall / Carcass (retention) / Eliminated (from the body into urine): 4 h postinjection; for β-phase blood half-life (t1/2β): CD-1 mice, 40 pmol/g i.v.; for CBR Bl (bladder) relative to abdominal wall / CBR He/Lu (heart/lungs) relative to abdominal wall / CBR In (intestine) relative to abdominal wall / CBR Li (liver) relative to abdominal wall / CBR Re (rectum) relative to abdominal wall / CBR Sk/Mu (skin/muscle) relative to abdominal wall / CBR Sp (spleen) relative to abdominal wall / Carcass (retention) / Eliminated (from the body into urine): Mouse; for half-life: blood; for half-life / tissue uptake at 4 h: 40 pmol/g; for Route of elimination (renal clearance), in words: mice, 4 h
How it was run: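 CD-1 male mice (25 to 30 g) received 40 pmol/g fluorophore in saline i.v. and were imaged with the FLARE system on surgically exposed organs. Excitation was 14 mW/cm2 of 745–779 nm-filtered light, with emission through an 800–848 nm bandpass and exposure and normalization held constant. ROI fluorescence and background gave CBR = (FL–BG)/BG, scored against abdominal wall. N = 5, mean ± S.D.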

[4] = Stability in warm serum; assay type: in vitro ADME, bovine; settings: 100% FBS, up to 4 h
[5] = in dimethyl sulfoxide; cited from earlier work
[6] = tested on: serum proteins; assay type: in vitro ADME, bovine; settings: 4 h incubation in 100% FBS

Molecule | CBR Bl (bladder) relative to abdominal wall [1] | CBR He/Lu (heart/lungs) relative to abdominal wall [1] | CBR In (intestine) relative to abdominal wall [1] | CBR Li (liver) relative to abdominal wall [1] | CBR Re (rectum) relative to abdominal wall [1] | CBR Sk/Mu (skin/muscle) relative to abdominal wall [1] | CBR Sp (spleen) relative to abdominal wall [1] | Stokes Shift [2] [nm] | λem [2] [nm] | λexc [2] [nm] | ε (extinction coefficient) [2] | Φ (fluorescence quantum yield) [2] [%] | CBR Bl (bladder) relative to abdominal wall [3] | CBR He/Lu (heart/lungs) relative to abdominal wall [3] | CBR In (intestine) relative to abdominal wall [3] | CBR Li (liver) relative to abdominal wall [3] | CBR Re (rectum) relative to abdominal wall [3] | CBR Sk/Mu (skin/muscle) relative to abdominal wall [3] | CBR Sp (spleen) relative to abdominal wall [3] | Carcass (retention) [3] [%ID] | also measured
CC1(C)C(=CC=C2CCCC(C=CC3=[N+](CCCCCC(=O)[O-])c4ccc(S(=O)(=O)[O-])cc4C3(C)C)=C2Oc2ccc(S(=O)(=O)[O-])cc2)N(CCCCS(=O)(=O)[O-])c2ccc(S(=O)(=O)[O-])cc21.[Na+].[Na+].[Na+].[Na+] [CW800, IRDye™800-CW carboxylic acid] | +++ (+++, > 5) | – (–, 0 to 1) | +++ (+++, > 5) | + (+, 1 to 2) | + (+, 1 to 2) | + (+, 1 to 2) | – (–, 0 to 1) | 14 | 800 | 786 | 237,000 M^-1cm^-1 | 14.2 | +++ (+++, > 5) | – (–, 0 to 1) | +++ (+++, > 5) | – (–, 0 to 1) | ++ (++, 2 to 5) | + (+, 1 to 2) | – (–, 0 to 1) | 52.4 ± 9.6 | Uptake in intestine [3]: 28.5 ± 7.0 %ID/g; Uptake in kidneys [3]: 7.3 ± 1.3 %ID/g; Uptake in liver [3]: 11.4 ± 0.8 %ID/g; β-phase blood half-life (t1/2β) [3]: 18.5 min; Eliminated (from the body into urine) [3]: 44.0 ± 4.6 %ID; Decomposition [4]: 4.0%
CC1(C)C(/C=C/C=C/C=C/C=C2\N(CCCCS(=O)(=O)O)c3ccc4ccccc4c3C2(C)C)=[N+](CCCCS(=O)(=O)[O-])c2ccc3ccccc3c21 [ICG, indocyanine green] | – (–, 0 to 1) | – (–, 0 to 1) | +++ (+++, > 5) | ++ (++, 2 to 5) | + (+, 1 to 2) | – (–, 0 to 1) | – (–, 0 to 1) | 15 | 822 | 807 | 121,000 M^-1cm^-1 | 9.3 | – (–, 0 to 1) | – (–, 0 to 1) | +++ (+++, > 5) | ++ (++, 2 to 5) | + (+, 1 to 2) | – (–, 0 to 1) | – (–, 0 to 1) | 97.1 ± 9.4 | Φ (fluorescence quantum yield) of calibration standard [5]: 13%; Eliminated (from the body into urine) [3]: 2.2 ± 0.9 %ID; half-life ([3]; male, CD-1, mouse, iv): 3.6 min; tissue uptake at 4 h ([3]; male, CD-1, mouse, intestine, intravenous): 62 ± 6.6 %ID/g; tissue uptake at 4 h ([3]; male, CD-1, mouse, kidneys, intravenous): 5.9 ± 1 %ID/g; tissue uptake at 4 h ([3]; male, CD-1, mouse, liver, intravenous): 27.1 ± 0.5 %ID/g; Route of elimination (renal clearance), in words [3]: undetectable in urine; half-life ([3]; mouse, intravenous): 2 to 5 min; Decomposition [4]: 5.9%; Serum protein binding (HD shift by GFC) [6]: significant HD shift
CC1(C)C(/C=C/C2=C(Oc3ccc(CCC(=O)O)cc3)C(=C/C=C3/N(CCC[N+](C)(C)C)c4ccc(S(=O)(=O)O)cc4C3(C)C)/CCC2)=[N+](CCC[N+](C)(C)C)c2ccc(S(=O)(=O)O)cc21 [ZW800-1] | +++ (+++, > 5) | – (–, 0 to 1) | – (–, 0 to 1) | – (–, 0 to 1) | – (–, 0 to 1) | – (–, 0 to 1) | – (–, 0 to 1) | 16 | 788 | 772 | 249,000 M^-1cm^-1 | 15.1 | +++ (+++, > 5) | – (–, 0 to 1) | – (–, 0 to 1) | – (–, 0 to 1) | – (–, 0 to 1) | – (–, 0 to 1) | – (–, 0 to 1) | 12.4 ± 3.4 | Carcass (retention) ([1]; not measured directly): 14.8 ± 6.5 %ID; Eliminated ([1]; not measured directly): 83.4 ± 15.9 %ID; Product of extinction coefficient and quantum yield in serum, relative to ICG ([2]; in serum): over 3 fold; Found in urine ([3]; 1 h post-injection): 51.3 ± 9.7 %ID; Uptake in intestine [3]: 0.7 ± 0.4 %ID/g; Uptake in kidneys [3]: 9.8 ± 2.2 %ID/g; Uptake in liver [3]: 0.9 ± 0.1 %ID/g; β-phase blood half-life (t1/2β) [3]: 15.1 min; Eliminated (from the body into urine) [3]: 86.0 ± 15.4 %ID; Route of elimination (renal clearance), in words [3]: exclusively cleared by the kidneys; also recorded: mostly renally cleared; Decomposition [4]: 5.5%; Serum protein binding (HD shift by GFC) [6]: does not exhibit protein binding; also recorded: no serum protein binding; also recorded: did not adsorb to serum proteins
IRDye™800-RS carboxylic acid [RS800] | – (–, 0 to 1) | – (–, 0 to 1) | +++ (+++, > 5) | – (–, 0 to 1) | ++ (++, 2 to 5) | – (–, 0 to 1) | – (–, 0 to 1) | 16 | 800 | 784 | 240,000 M^-1cm^-1 | 16.9 | ++ (++, 2 to 5) | – (–, 0 to 1) | ++ (++, 2 to 5) | – (–, 0 to 1) | +++ (+++, > 5) | – (–, 0 to 1) | – (–, 0 to 1) | 79.0 ± 4.1 | β-phase blood half-life (t1/2β) [3]: 11.2 min; Eliminated (from the body into urine) [3]: 15.5 ± 1.2 %ID; Renal filtration / renal excretion ([3]; approximate, discussion statement): ≈ 20%; Decomposition [4]: 4.4%
